Data: ChEMBL document CHEMBL1140877, “Synthesis and evaluation of Hsp90 inhibitors that contain the 1,4-naphthoquinone scaffold” (Bioorg Med Chem, 2009)

What was measured:
Heat shock protein HSP90 [1] = molecular target: T1, Heat shock protein HSP90 (Homo sapiens, UniProt P07900+P08238); assay: Inhibition of Hsp90 in human SKBR3 cells assessed as down-regulation of Her2 protein by ELISA; assay type: cell-based; conditions: sk-br-3
In short: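 SKBr3 cells seeded 3000/well, attached overnight, dosed at varying concentrations for 24 hr. Cells washed with ice-cold PBS/1% Tween, fixed and permeabilised in -20 °C methanol (4 °C, 10 min), blocked in 5% BSA/PBST 1 hr, probed with rabbit anti-Her2 (1:500, 4 °C overnight), then HRP anti-rabbit IgG (1:1000, 2 hr rt); chemiluminescence read. Mean ± SEM, three experiments in triplicate.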

SK-BR-3 = assay: Antiproliferative activity against ERalpha negative/Her2 over expressing human SKBR3 cells after 72 hrs by MTS/PMS assay; assay type: functional, cell-based; conditions: SK-BR-3, 72 h
In short: (§1)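 MCF-7 and SKBr3 cells grown in 1:1 DMEM:Ham's F-12 with non-essential amino acids, 2 mM L-glutamine, penicillin/streptomycin, 10% FBS. Seeded 2000 cells/well, attached overnight, then exposed to varying concentrations in DMSO (1% final) for 72 hr at 37 °C, 5% CO2. Viable cells read by MTS/PMS; 1% DMSO wells set as 100% proliferation. Mean ± SEM, three experiments in triplicate.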

MCF7 = assay: Antiproliferative activity against ERalpha positive human MCF7 cells after 72 hrs by MTS/PMS assay; assay type: functional, cell-based; conditions: MCF7, 72 h; in short: as §1
[2] = Inhibition of Hsp90-dependent renaturation of firefly luciferase in rabbit reticulocyte lysate at 25 ug/mL; set-up: species or system Oryctolagus cuniculus
Heat shock protein HSP90 [3] = molecular target: T1, Heat shock protein HSP90; assay: Inhibition of Hsp90 in human MCF7 cells assessed as degradation of Akt protein by Western blot analysis; assay type: cell-based
In short: (§2)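 MCF-7 cells seeded at 1×10^6 per dish, attached overnight, treated at varying concentrations for 24 h (37 °C, 5% CO2), then harvested and immunoblotted for client proteins (Her2, Raf-1, Akt) with actin as non-client reference; GA (500 nM) and DMSO as controls.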

Heat shock protein HSP90 [4] = molecular target: T1, Heat shock protein HSP90; assay: Inhibition of Hsp90 in human MCF7 cells assessed as degradation of Her2 protein by Western blot analysis; assay type: cell-based; in short: as §2
Heat shock protein HSP90 [5] = molecular target: T1, Heat shock protein HSP90; assay: Inhibition of Hsp90 in human MCF7 cells assessed as degradation of Raf1 protein by Western blot analysis; assay type: cell-based; in short: as §2

Row | IC50 (Heat shock protein HSP90 [1]) | IC50 (SK-BR-3) | IC50 (MCF7) | IC50 [2] | Activity (Heat shock protein HSP90 [3]) | Activity (Heat shock protein HSP90 [4]) | Activity (Heat shock protein HSP90 [5]) | SMILES
1 | 3.2 µM | 1.5 µM | 1.6 µM |  |  |  |  | CC(=O)NC1=C(c2ccccc2)C(=O)c2ccccc2C1=O
2 | > 100 µM | > 100 µM | > 100 µM | 86 µM |  |  |  | COc1ccc(C2=C(NC(=O)c3ccc(OC)c(-c4cccc(OC)c4)c3)C(=O)c3ccccc3C2=O)cc1
3 | 12.9 µM | 9.5 µM | 3.4 µM |  |  |  |  | COc1ccc(C2=C(NC(=O)c3cccc(Cl)c3)C(=O)c3ccccc3C2=O)cc1
4 | 2.5 µM | 1.7 µM | 2.2 µM | 1.6 µM |  |  |  | COc1ccccc1C1=C(NC(C)=O)C(=O)c2ccccc2C1=O
5 | 9.9 µM | 5.8 µM | 2.2 µM |  |  |  |  | COc1ccc(C2=C(NC(=O)c3cccc4ccccc34)C(=O)c3ccccc3C2=O)cc1
6 | 13.3 µM | 6.8 µM | 2.4 µM |  |  |  |  | CC(=O)NC1=C(c2ccc3oc4ccccc4c3c2)C(=O)c2ccccc2C1=O
7 | 5.3 µM | 1.8 µM | 1.4 µM | 0.2 µM | Dose-dependent effect | Dose-dependent effect | Dose-dependent effect | CC(=O)NC1=C(c2ccc(Cl)cc2)C(=O)c2ccccc2C1=O
8 | > 100 µM | > 100 µM | 6 µM |  |  |  |  | O=C(NC1=C(c2ccc3oc4ccccc4c3c2)C(=O)c2ccccc2C1=O)c1ccccc1
9 | 1.7 µM |  | 3 µM | 1.6 µM | Dose-dependent effect | Dose-dependent effect | Dose-dependent effect | COc1cccc(-c2cc(C(=O)NC3=C(Cl)C(=O)c4ccccc4C3=O)ccc2OC)c1
10 | 5.8 µM | 7.9 µM | 2.1 µM |  |  |  |  | COc1ccc(C2=C(NC(=O)c3ccccc3OC)C(=O)c3ccccc3C2=O)cc1
11 | 2.5 µM | 4.8 µM | 1.9 µM | 1.4 µM |  |  |  | COc1ccc(C2=C(NC(=O)C3CCCCC3)C(=O)c3ccccc3C2=O)cc1
12 | 2.3 µM | 3.6 µM | 3 µM |  |  |  |  | CC(=O)NC1=C(c2ccccc2Cl)C(=O)c2ccccc2C1=O
13 | 30.1 µM | 2.1 µM | 1.8 µM |  |  |  |  | O=C(NC1=C(Cl)C(=O)c2ccccc2C1=O)c1ccccc1
14 | 1.8 µM | 4 µM |  |  |  |  |  | O=C(NC1=C(c2ccccc2Cl)C(=O)c2ccccc2C1=O)c1ccccc1
15 | 44.2 µM | 6.4 µM | 1.8 µM |  |  |  |  | COc1ccc(C2=C(NC(=O)c3cccc(OC)c3)C(=O)c3ccccc3C2=O)cc1
16 | 3.3 µM | 0.82 µM | 0.21 µM | 0.25 µM |  |  |  | CC(=O)C1=C(c2ccccc2)C(=O)c2ccccc2C1=O
17 | 3 µM | 1.9 µM | 2.2 µM | 39 µM |  |  |  | COc1ccccc1C1=C(NC(=O)c2ccccc2)C(=O)c2ccccc2C1=O

Row | IC50 (Heat shock protein HSP90 [1]) | IC50 (SK-BR-3) | IC50 (MCF7) | IC50 [2] | Activity (Heat shock protein HSP90 [3]) | Activity (Heat shock protein HSP90 [4]) | Activity (Heat shock protein HSP90 [5]) | SMILES
18 | 2 µM | 2.5 µM | 1.3 µM |  |  |  |  | CC(=O)NC1=C(c2cccc(Cl)c2)C(=O)c2ccccc2C1=O
19 | 2.7 µM |  | 1.4 µM |  |  |  |  | COc1cccc(C2=C(NC(=O)c3ccccc3)C(=O)c3ccccc3C2=O)c1
20 | > 100 µM | > 100 µM | 6.8 µM |  |  |  |  | COc1ccc(C2=C(NC(=O)c3ccc4ccccc4c3)C(=O)c3ccccc3C2=O)cc1
21 | 3 µM |  | 3.3 µM |  |  |  |  | COc1ccc(C2=C(NC(=O)c3ccc(Cl)cc3)C(=O)c3ccccc3C2=O)cc1
22 | 2.4 µM | 6.4 µM | 1.5 µM | 24 µM |  |  |  | COc1ccc(C(=O)NC2=C(c3ccc(OC)cc3)C(=O)c3ccccc3C2=O)cc1
23 | 2 µM | 5.5 µM | 2.2 µM |  | Dose-dependent effect | Dose-dependent effect | Dose-dependent effect | COc1ccc(C2=C(NC(=O)c3ccccc3Cl)C(=O)c3ccccc3C2=O)cc1
24 | 3.8 µM | 6.8 µM | 2.1 µM |  |  |  |  | O=C(NC1=C(c2ccccc2)C(=O)c2ccccc2C1=O)c1ccccc1
25 | > 100 µM | > 100 µM | 23 µM |  |  |  |  | O=C(NC1=C(c2ccc(Oc3ccccc3)cc2)C(=O)c2ccccc2C1=O)c1ccccc1
26 | 2.8 µM | 4 µM | 1.4 µM |  |  |  |  | COc1ccc(C2=C(NC(=O)c3ccccc3)C(=O)c3ccccc3C2=O)cc1
27 | 4.8 µM | 3.9 µM | 2.7 µM |  |  |  |  | COc1cccc(C2=C(NC(C)=O)C(=O)c3ccccc3C2=O)c1
28 | 1.2 µM | 0.87 µM | 0.83 µM | 0.02 µM |  |  |  | O=C1c2ccccc2C(=O)c2c1nc1ccccn21
29 | 24.6 µM | 12.1 µM | 2.5 µM |  |  |  |  | CC(=O)NC1=C(c2ccc(Oc3ccccc3)cc2)C(=O)c2ccccc2C1=O
30 | 6.3 µM | 12.7 µM | 4.8 µM |  |  |  |  | O=C(NC1=C(c2cccc(Cl)c2)C(=O)c2ccccc2C1=O)c1ccccc1
31 | 6.6 µM | 0.6 µM | 1.7 µM | 5 µM |  |  |  | CC(=O)NC1=C(Cl)C(=O)c2ccccc2C1=O
32 | 1.8 µM | 8.5 µM | 2.6 µM | 1.4 µM |  |  |  | O=C(NC1=C(c2ccc(Cl)cc2)C(=O)c2ccccc2C1=O)c1ccccc1
33 | 1.2 µM | 2.9 µM | 19 µM | 0.38 µM |  |  |  | CC(=O)NC1=C(N2CCOCC2)C(=O)c2nonc2C1=O
34 | 2.2 µM | 2.7 µM |  |  |  |  |  | COc1ccc(C2=C(NC(C)=O)C(=O)c3ccccc3C2=O)cc1
